Results: PubChem BioAssay AID504382 (The Scripps Research Institute Molecular Screening Center, 2011)
In all, about 2,500 compounds went through this assay and about 460 (18%) were called active.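 Rule for the calls: active = mean activation above a cutoff of low control average plus 3 SD from the earlier screen (cut at about 12% in these data); inactive = the rest.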 A selection follows.

Experiment: IANBD-channel fluorescence artefacts in buffer – biochemical, artefact control for cardiac RTF calcium sensitizer project, confirmation (AID 504382)
Conditions: IANBD fluorescence interference counterscreen, EC20 Ca2+, at 7.2 µM, stronger effect = higher value, scaled: EC20 calcium 0, EC100 calcium 100
In short: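 Medium: MOPS/KCl/MgCl2/EGTA/NTA/DTT buffer, pH 7.2 | Reagent: EC20 calcium, 0.472 mM | Compound dosing: 7.2 µM single dose | Times: 15 min compound exposure at 25 °C | Signal: Fluorescence, 480/540 nm | Measure: Interference relative to controls | Repeats: Triplicate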

SMILES	fluorescence artifact activation
CC1(C)CC(=O)C(C=Nc2cc(C(=O)c3ccccc3)ccc2N)=C(O)C1	6.24% (inactive)
O=C(NCc1nnc(SCC(=O)N2CCCCCC2)o1)c1ccco1	8.13% (inactive)
CCOc1ccc(C2C(C#N)=C(N)SC(N)=C2C#N)cc1OCC	11.7% (active)
O=[N+]([O-])c1ccc(N/N=C\c2ccccc2OCc2ccccc2)cc1	5.45% (inactive)
C/C(=N\NC(=O)c1cc2c(s1)CCC(C)C2)c1ccc[nH]1 (stereo not given)	0.04% (inactive)
CS(=O)(=O)c1ccc(C(=O)OCC(=O)Nc2cccnc2Cl)cc1[N+](=O)[O-]	0% (inactive)
C[C@@H](C(=O)N1CCNCC1)n1cc(CCCN=C(N)N)nn1	29.3% (active)
CC1(C)CC2(CCCN(C(=S)Nc3ccccc3)C2)CCO1 (stereo not given)	0.12% (inactive)
CCCCc1ccc(NC(=O)N2CCNC(=O)C2CC(=O)Nc2ccsc2C(=O)OC)cc1 (stereo not given)	-0.11% (inactive)
COc1cc(OC)cc(C(=O)NCC(=O)OC2CCOC2=O)c1 (stereo not given)	6.1% (inactive)
O=C1CCN2C=Nc3cccc4ccc1c2c34	-0.03% (inactive)
CCN(CC)c1ccc2cc(NC(=O)CCC(=O)O)c(=O)oc2c1	0.3% (inactive)
CCOC(=O)c1c(/N=C/c2cccc([N+](=O)[O-])c2O)sc(C)c1C	2.1% (inactive)
CCCCN1C(=O)/C(=C/C=C2\SCCN2C)SC1=S	0% (inactive)
O=C(NCc1cccc(F)c1)c1cccc2c1C(=O)c1ccc(N3CCC(Cc4ccccc4)CC3)cc1S2(=O)=O	3.97% (inactive)
COc1ccc(N(CC(=O)Nc2ccccc2C(=O)NCC(C)C)S(C)(=O)=O)cc1	0.65% (inactive)
COC(=O)[C@H](C)NC(=O)c1cc2c(cn1)[nH]c1ccccc12	0.32% (inactive)
CC(C)c1ccc(N2C(=O)/C(=C/N(C)C)SC2=S)cc1	18.9% (active)
CSc1ccc(Cl)c(C(=O)NNC(=O)c2csc(N3CCOCC3)n2)c1	2.41% (inactive)
CCc1ccc(NC(=O)C2CCN(S(=O)(=O)c3ccc4[nH]c(=O)ccc4c3)CC2)cc1	0.08% (inactive)
CCc1cccc2cc3c(N)c(C(=O)Nc4ccc(S(=O)(=O)N5CCCC5)cc4)sc3nc12	6.55% (inactive)
CN1CCC[C@@H]1CCNC(=O)c1cccc2c1C(=O)c1ccc(N3CCCC3)cc1S2(=O)=O	-0.09% (inactive)
Cc1nnc(N2CCOCC2)c2nn(-c3cccc(Cl)c3)c(C)c12	0.16% (inactive)
O=c1oc2c3c4c(cc2c(C(F)(F)F)c1CCN1CCOCC1)CCCN4CCC3	-0.03% (inactive)

SMILES	fluorescence artifact activation
CCN1CC=C2C(C#N)=C(N)C(C#N)(C#N)[C@H](c3ccoc3)[C@H]2C1	0.03% (inactive)
CCOC(=O)CC(=O)CSc1nc(-c2ccc3c(c2)OCO3)cc(C(F)(F)F)c1C#N	0.09% (inactive)
C[C@H](CO)N1C[C@H](C)[C@@H](CN(C)Cc2ccncc2)Oc2c(NS(=O)(=O)c3ccc(F)cc3)cccc2C1=O	0.19% (inactive)
CCN1C(=O)/C(=C/C=C2/SCCN2C)SC1=S	10.2% (inactive)
Cc1ccc(N2C(=O)[C@@H]3[C@H](C2=O)C2CCCN2[C@@H]3C(=O)c2ccccc2)cc1 (stereo not given in full)	65.3% (active)
O=C(NC1CCCCC1)c1cccc2c1C(=O)c1ccc(N3CCCC3)cc1S2(=O)=O	23.8% (active)
O=C(O)CN1C(=O)/C(=C\c2cn(CC(=O)N3CCOCC3)c3ccccc23)SC1=S	4.83% (inactive)
O=C(COC(=O)C1(c2ccc(F)cc2)CCCC1)N1CCN(C(=O)c2ccco2)CC1	0% (inactive)
COc1cc2c3nnc(-c4ccc(F)cc4)c-3cn(Cc3cccc(F)c3)c2cc1OC	124% (active)
Cc1ccccc1N1C(=O)c2cccc3c(N(C)CCO)ccc(c23)C1=O	-0.04% (inactive)
Cc1ccc(C2NC(=O)c3c(sc4c3CCN(C)C4)N2)s1 (stereo not given)	0% (inactive)
COc1ccc(-n2c(O)c(/C=N/NS(=O)(=O)c3cc(C)ccc3C)c3ccccc3c2=O)cc1OC	0.84% (inactive)
C#CCOCCOCCOCCNc1nc(N2CCN(C(=O)CCCCCCCCCCNC(=O)[C@@H](CCSC)n3cc(CCO)nn3)CC2)nc(N2CCN(C(=O)CCCCCCCCCCNC(=O)[C@H](CCSC)n3cc(CCO)nn3)CC2)n1	0.15% (inactive)
O=c1ccc2cc3c4c(c2o1)CCCN4CCC3	9.87% (inactive)
CCN(CC)c1ccc2cc(-c3nnc(-c4ccncc4)o3)c(=O)oc2c1	1.48% (inactive)
Cn1c(/C(C#N)=C(\O)CN2CCN(Cc3ccccc3)CC2)nc2ccccc21	-0.07% (inactive)
COc1ccc2cc(C(=O)N/N=C/c3sc4ccccc4c3O)ccc2c1	93.2% (active)
COc1ccccc1-[n+]1c(C)cc(/C=C2\Sc3ccccc3N2C)cc1C	0.15% (inactive)
CCCOc1ccc(-c2nn(-c3ccccc3)cc2/C=C2\SC(N)=NC2=O)cc1	0.02% (inactive)
COc1ccc(CN2CNc3c(c(=O)n(C)c(=O)n3C)C2)cc1	6.35% (inactive)
CN(C)S(=O)(=O)c1ccc2c(c1)/C(=C/c1cc3c([nH]1)CCCC3)C(=O)N2	3.96% (inactive)
COc1ccccc1N1CCN(C(=O)CCC(=O)O)CC1	0.1% (inactive)
CN(CC(=O)N1CCN(c2ncccn2)CC1)S(=O)(=O)c1ccc(Cl)cc1	0% (inactive)
CCC/C(C#Cc1ccc(N(C)C)cc1)=C1/c2ccccc2C(=O)N1c1ccccc1	17.9% (active)

SMILES	fluorescence artifact activation
Cc1ccc(NC(=O)c2cc(C(=O)c3cc(Cl)ccc3O)cn(-c3ccc(C)cc3)c2=O)cc1	3.68% (inactive)
COC(=O)C1=C(C(=O)OC)[C@@H]2Nc3ccccc3[C@@]23C[C@@H](C(=O)OC)N(C(=O)c2cccs2)C3=N1	11.6% (inactive)
Nc1cccc(N2C(=O)c3cccc4c(N)ccc(c34)C2=O)c1	0.16% (inactive)
N=C1/C(=C\c2coc3ccccc3c2=O)C(=O)N=C2SC=CN12	-0.01% (inactive)
O=C(O)c1cc(NCc2ccc(F)cc2)ccc1N1CCOCC1	18.7% (active)
COc1cccc(/C=N/Nc2nnc(C)n2N)c1O	0.12% (inactive)
O=C(NC1CCCCC1)c1ccccc1NC(=S)NC(=O)C1CCC1	8.42% (inactive)
CCC1(CC)C(=O)Nc2ccccc21	-0.02% (inactive)
COc1ccc(OC)c(-n2nnnc2SCC(=O)NCCc2ccccc2)c1	3.03% (inactive)
COc1ccc(C(=O)c2sc3nc(C)cc(-c4cccs4)c3c2N)cc1OC	0.66% (inactive)
CC(C)CC[C@@H](O)[C@](C)(O)C1CC[C@@]2(O)C3=CC(=O)[C@@H]4C[C@@H](O)[C@@H](O)C[C@]4(C)C3CC[C@]12C (stereo not given in full)	79.3% (active)
O=c1oc2ccccc2cc1-c1nc(-c2cccs2)cs1	-0.04% (inactive)
N#CC1=C(N)Oc2cc(O)c(Cl)cc2C1c1ccccc1F (stereo not given)	54.3% (active)
CCOC(=O)c1cnc(SC)nc1Oc1cccc(NS(=O)(=O)c2ccc(Cl)cc2)c1	0.07% (inactive)
CN(C)S(=O)(=O)c1ccc(C(=O)Oc2cc(=O)[nH]c3ccccc23)cc1	0.2% (inactive)
COc1ccc(-n2nnnc2SCC(=O)c2cc3ccccc3o2)cc1	12.4% (active)
Nc1c(C(=O)Nc2ccc(S(=O)(=O)N3CCCC3)cc2)sc2nc3ccc(OC(F)(F)F)cc3cc12	0.16% (inactive)
CN(C)CCOc1ccccc1C(C)(C)C	0.06% (inactive)
Cn1c(CCNC(=O)c2ccco2)nc2ccccc21	350% (active)
CCNc1nc(SCC(N)=O)nc2sc3c(c12)CCN(C)C3	0.22% (inactive)
COc1ccc(C(=O)Nn2cnc3scc(-c4cccs4)c3c2=O)c(O)c1	7.33% (inactive)
CC(CC(=O)N1CCc2ccccc21)n1cccn1 (stereo not given)	0.19% (inactive)
CN1C(=O)c2cccc3c(N(C)C)ccc(c23)C1=O	70.1% (active)
Cc1nc(NC(=O)c2ccccc2[N+](=O)[O-])sc1C(=O)N(C)C	0.02% (inactive)

SMILES	fluorescence artifact activation
N/C(COc1cc(Cl)cc(Cl)c1)=N\O	21.9% (active)
CCCNC(=O)c1ccc(N2CCC3(CC2)CC(c2cccc(Br)c2)=NO3)c(NC(=O)c2cccc(C)c2)c1	3.63% (inactive)
Cc1ccc(-c2noc(-c3c(C)noc3C)n2)cc1	2% (inactive)
Fc1ccc(CNCc2ccc(Br)cc2)cc1	0.02% (inactive)
COc1ccc(/C=C2\Oc3cc(OCC(=O)N4CCC(C(=O)O)CC4)ccc3C2=O)c(OC)c1	84% (active)
O=c1oc2c(O)cccc2cc1-c1nc2ccccc2[nH]1	0.04% (inactive)
CCCn1c(=N)n(CC(O)c2ccco2)c2ccccc21 (stereo not given)	0.03% (inactive)
N#C/C(=C\c1ccc(-c2ccccc2C(=O)O)o1)c1nc2ccccc2[nH]1	1.15% (inactive)
CCCC(CCC(=O)Nc1ccc(S(N)(=O)=O)cc1)C(=O)O (stereo not given)	0.96% (inactive)
CCN(CC)c1ccc2cc(-c3nnc(-c4ccccc4)o3)c(=O)oc2c1	43.7% (active)
COC(=O)[C@@]1(Cc2ccc(OC)cc2)[C@@H]2C(=CC(=O)[C@H]2CC(=O)C(=O)N2CCCC2)CN1C(=O)c1ccccc1	15% (active)
COCc1cc(C)n(CC(=O)Nc2ccccc2C(=O)OC)c(=O)c1C#N	5.24% (inactive)
C=CCNC(=S)N(CC=C)C1CCS(=O)(=O)C1 (stereo not given)	0.07% (inactive)
N=c1n(Cc2ccccc2)c2ccccc2n1CC(O)c1ccco1 (stereo not given)	7.18% (inactive)
O=C1c2ccccc2-c2c1cccc2C(=O)N1CCCCCC1	0.15% (inactive)
CCn1c(SCC(=O)c2ccc(Cl)cc2)nnc1C(C)C	2.06% (inactive)
CCOC(=O)N1CCC(NC(=O)c2cccs2)CC1	-0.01% (inactive)
CCC(c1nnnn1C1CCCCC1)N1CCN(C(=O)c2ccco2)CC1 (stereo not given)	6.69% (inactive)
C=CCn1c(=O)/c(=C/c2cc(OC)c(OC)c(OC)c2)s/c1=C(/C#N)c1nc2ccccc2n1C	0.02% (inactive)
COc1cc(-c2c(-c3ccc4c(c3)OCO4)noc2C)ccc1F	6.28% (inactive)
Cc1oc(-c2cc3c(cc2Cl)OCO3)nc1CN1CCCC(C(=O)N2CCOCC2)C1 (stereo not given)	190% (active)
CCN(CC)c1ccc(/C=c2\sc3nnc(-c4ccccc4Cl)n3c2=O)cc1	13.8% (active)
O=S(=O)([N-]c1nc2ccccc2nc1-[n+]1ccc(-c2ccncc2)cc1)c1ccccc1	0.08% (inactive)
